# Screening results from PubChem.
# Shown are actives, neighbours in structure and some others; about 2.2% of the full set was active somewhere.
# CR mimetic SO: caloric restriction mimetics inhibiting age-related superoxide in yeast. superoxide response (% of plate mean), % at 10 µM. AID 2690. S. cerevisiae aged cells, superoxide DHE fluorescence; hits give low values. 330,000 compounds, 0.18% hits;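 active = superoxide response under a set limit, about three screen SD below normal, cut at about 65% in these data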;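 note: yeast aged for seven days with compound at 30 °C before DHE staining; 100% = average MFI of all compound-treated wells on the plate with controls excluded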
# PHOSPHO1 inh: inhibitors of human PHOSPHO1 phosphatase; AID 1565; 290,000 compounds, 1.1% hits; Q8TCT1; inhibition, % at 13.3 µM; recombinant PHOSPHO1, absorbance phosphatase assay; in the data active = inhibition above about 60%
# Target sequence (Q8TCT1 whole entry, looked up): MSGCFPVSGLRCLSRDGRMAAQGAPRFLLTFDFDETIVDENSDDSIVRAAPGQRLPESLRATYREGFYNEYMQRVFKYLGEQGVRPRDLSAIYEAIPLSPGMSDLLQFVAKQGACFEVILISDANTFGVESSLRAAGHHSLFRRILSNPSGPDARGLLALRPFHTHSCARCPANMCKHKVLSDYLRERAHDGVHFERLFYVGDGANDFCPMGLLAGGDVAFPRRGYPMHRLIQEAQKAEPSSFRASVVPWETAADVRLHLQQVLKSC
# PvdQ inh: P. aeruginosa PvdQ acylase inhibition; purified PvdQ acylase, fluorescence plate reader; inhibition, % at 10 µM; 340,000 compounds, 0.063% hits; AID 488965; in the data active = inhibition above about 30%, passing the limit was not always enough;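 note: 0% = vehicle neutral wells and 100% = reference inhibitor wells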
# VIM-2 inhibitor: inhibitors of Pseudomonas aeruginosa VIM-2 metallo-beta-lactamase; purified VIM-2, nitrocefin hydrolysis, epi-absorbance fluorescence; inhibition, % at 5.6 µM; 290,000 compounds, 0.89% hits; AID 1527;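 active = inhibition above the mean of all tested compounds plus 3 SD, cutoff set per screening run, cut at about 7.5% in these data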;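 note: red hydrolysis product quenches plate fluorescence so inhibitors raise well fluorescence; 0% = enzyme with DMSO and 100% = DMSO without enzyme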
# IMP-1 inhibitor: inhibitors of Pseudomonas aeruginosa IMP-1 metallo-beta-lactamase; purified IMP-1, nitrocefin hydrolysis, epi-absorbance fluorescence; inhibition, % at 5.6 µM; 290,000 compounds, 0.45% hits;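 active = inhibition above the mean plus 3 SD of all compounds in the same screening run, cut at about 4.5% in these data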;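 note: 0% = IMP-1 with DMSO and 100% = DMSO wells lacking enzyme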
#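 assay system = purified recombinant IMP-1 metallo-beta-lactamase enzyme | schedule = 15 min preincubation plus 25 min reaction at 25 °C | signal = Epi-absorbance fluorescence, 480 nm excitation, 530 nm emission | read-out basis = percent inhibition from optical density relative to buffer-blank wells | controls = IMP-1 with DMSO as 0%, enzyme-free DMSO as 100%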
# The depositor's hits bear a star; . = not tested or not shown.
SMILES,CR mimetic SO,PHOSPHO1 inh,PvdQ inh,VIM-2 inhibitor,IMP-1 inhibitor
O=C1c2cc(S(=O)(=O)N(CCO)CCO)ccc2-c2ccc(S(=O)(=O)N(CCO)CCO)cc21,103,.,-18,.,.
Cc1cc(C)c[n+](-c2nc([O-])sc2C=O)c1,99,96*,-9,-2,-3
NS(=O)(=O)c1cccc(C(=O)OCC(=O)NC2CCCc3ccccc32)c1 (stereo not drawn),139,.,-13,.,.
CCN(CC)C(=O)c1ccc2nc3ccccc3nc2c1,37*,-17,2,2,-2
CC1CCN(c2ccccc2NC(=S)NC(=O)C(C)(C)C)CC1,101,13,-16,0,6.3*
Cc1cc(C(=O)CSc2nnnn2-c2ccccc2)c(C)n1CCc1ccccc1,109,84*,0,0,-3
Cc1cc(C)cc(N(CCC(=O)Nc2nnc(C)s2)S(=O)(=O)c2ccc(Cl)cc2)c1,97,-7,-2,-3,-4
CCN(CC(=O)NCc1cccs1)C(=O)c1cccc(S(=O)(=O)N2CC(C)OC(C)C2)c1 (stereo not drawn),83,.,-14,.,.
Oc1c(C=Nc2cccc3cccnc23)sc2ccccc12,102,19,.,9.7*,-2
CCC/C=C(\CCC)C(NS(=O)(=O)c1cccc2cccnc12)c1ccc(C(=O)OC)cc1 (stereo not drawn),92,-14,.,-1,-1
CCC(=O)Nc1cc2nn(-c3ccc(C)cc3)nc2cc1C,112,63*,-3,-1,-1
O=c1oc2c(CN3CCOCC3)c(O)c(Cl)cc2c2c1CCCC2,124,27,-17,2,5.3*
CCCCn1c(N)c(N(CCOC)C(=O)COc2ccc(Cl)cc2)c(=O)[nH]c1=O,101,48,7,-4,-2
Cn1ccnc1SCC(=O)c1cc2ccccc2o1,107,91*,-4,0,4.6*
N#Cc1ccccc1Cn1c(=O)n(Cc2ccc(C(=O)NCc3ccco3)cc2)c(=O)c2sccc21,88,-20,-11,-1,7.0*
Cn1cccc1C(C#N)c1ncc(C(F)(F)F)cc1Cl (stereo not drawn),95,26,-1,0,0
O=C(CC1C(=O)NCCN1Cc1cccc(C(F)(F)F)c1)NC1CCCCCC1 (stereo not drawn),108,14,-5,-2,-2
CCNCc1cc(Br)c(OCC(=O)Nc2ccccc2)c(OC)c1,107,-4,-11,2,-2
CN1CCN(c2ccc(NC(=S)NC(=O)c3cccc4c(Cl)cccc34)cc2)CC1,105,24,-4,8.3*,-2
Oc1ccc(C23CCCC2C2(CCCC2)c2ccc(O)cc2O3)c(O)c1 (stereo not drawn),92,.,-17,.,.
Cc1c(C(=O)Nc2ccc(-c3nnc4n3CCCCC4)cc2)oc2ccc(Br)cc12,85,16,-12,-1,-3
COc1ccc(NC(=O)CN(C)C(=O)c2cc(CN3C(=O)c4ccccc4C3=O)ccc2OC)cc1,92,.,-6,.,.
CCCn1c(SCc2nc3sc(C)c(C)c3c(=O)[nH]2)nc2ccccc2c1=O,123,69*,-14,-1,-1
O=[N+]([O-])c1nn(-c2ccc(Cl)cc2)n(O)c1=NCc1ccccc1,112,2,41*,2,-1
CCCS(=O)(=O)N1CCN(Cc2ccncc2)CC1,103,-16,-9,0,5.1*
SMILES,CR mimetic SO,PHOSPHO1 inh,PvdQ inh,VIM-2 inhibitor,IMP-1 inhibitor
C/C(=N\NC(=O)CN(c1ccc(Oc2ccccc2)cc1)S(C)(=O)=O)C(C)(C)C,94,-7,-1,-2,-1
CC(C)(C)C(=O)C(Oc1cccc2nonc12)n1cncn1 (stereo not drawn),108,-2,2,-2,35*
COc1ccc(S(=O)(=O)N2CCOCC2)cc1NC(=O)Cc1ccccc1Cl,111,-8,-18,-1,-4
COCCCn1c(C(=O)NCCN2CCOCC2)cc2c(=O)n3cccc(C)c3nc21,98,33,-7,9.4*,0
CCn1c(N2CCN(CC(=O)c3c(C)n(C)c4ccc(OC)cc34)CC2)nc2c1c(=O)[nH]c(=O)n2C,100,30,3,-1,-2
CCOc1ccc(/C(O)=C2/C(=O)C(=O)N(c3nc(C)c(C)s3)C2c2ccco2)cc1 (stereo not drawn),98,39,-9,2,5.5*
COc1nc(-c2ccc(Cl)cc2)ccc1-c1noc(-c2ccco2)n1,78,80*,-8,-2,-3
Cc1ccc(S(=O)(=O)N2CC(=O)N3CCN(CCN)C3C2)cc1 (stereo not drawn),75,.,-12,.,.
OCC1OCOC2C(CO)OCOC12 (stereo not drawn),.,.,-6,.,.
O=C1NC(=O)/C(=C\c2ccc(O)cc2O)S1,110,43,-9,2,6.0*
O=C(CSc1nc2ccccc2nc1SCC(=O)N1CCOCC1)N1CCOCC1,94,-14,-1,-2,-3
CC(O)CCC(=O)NNC1=CC(=O)CC(C)(C)C1 (stereo not drawn),121,64*,.,-3,-1
OC1(c2ccccc2Cl)NN=C2CCCCCN21 (stereo not drawn),73,23,10,0,-2
CC(C)(C)CC(=O)NCc1cccs1,93,60*,-11,1,-2
CCN(CC)c1ccc(NC(=O)Nc2cccc(C(C)=O)c2)cc1,111,74*,-15,-2,-2
Cc1ccc(C(=O)CNc2ccc(C)c(Cl)c2)cc1,111,-27,9,-1,-4
Cc1cccc(-n2cnc(C(=O)N3CCN(C)CC3)c2)n1,95,24,-10,-1,-3
Cc1csc(=O)n1CC(=O)OC(C)C(=O)Nc1ccc(N(C)C)cc1 (stereo not drawn),.,.,-13,.,.
N=c1c(S(=O)(=O)c2ccccc2)cc2c(=O)n3ccccc3nc2n1Cc1cccnc1,110,.,-5,.,.
O=C(CSc1nc2ccccc2s1)NNC(=S)Nc1ccc(Br)cc1,108,-55,-14,-5,-5
C[C@H]1NC(=O)[C@]2(C)[C@@H](c3ccccc3)[C@H]3COc4ccccc4[C@H]3N2C1=O,.,.,9,.,.
COc1cc(OC)cc(-c2nnc(NC(=O)c3ccc4c(c3)OCCO4)o2)c1,124,63*,-7,-6,-3
CCNc1ccc(Br)cc(C(=O)/C=C/c2ccccc2Cl)c1=O,100,.,-1,0,11*
Cc1cccc(/N=C/c2sc3ccccc3c2O)n1,106,38,7,3,0
Cc1ccc(-n2c(N)c(C(=O)N3CCCCC3)sc2=S)cc1,80,76*,1,0,0
CCN(CC)c1ccc(NC(=O)COc2ccc(C)cc2)cc1,97,81*,1,-1,-4
CCCOc1ccc(Cc2nn3c(=O)/c(=C/c4ccco4)sc3nc2=O)cc1,101,-69,-17,-1,2
CCOC(=O)c1ccc(N=c2ssnc2Cl)cc1,.,77*,3,-6,-2
